Test results published in ChEMBL document CHEMBL3044924, “Design, synthesis, and insecticidal activities of phthalamides containing a hydrazone substructure” (2010).
Converted amounts (≈) assume the structure as drawn. The source made the active and inactive calls. No cut-off for these calls is given here.

Columns and labels:
Myzus persicae [1] = assay: Stomach toxicity in adult Myzus persicae (green peach aphid) in compound treated cabbage leaves assessed as mortality at 600 mg/L at 25 degC and 85% RH for 24 hr; type: functional, organism-based
Plutella xylostella = assay: Larvicidal activity against second instar Plutella xylostella (diamondback moth) in compound treated cabbage leaves assessed as mortality at 600 mg/L measured after 3 days; type: functional; conditions: 72 h
Method in brief: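 Lab-reared field-collected stock (Haidian, Beijing), second-instar larvae. Leaf-dip assay: 2.0 cm cabbage leaf disks dipped 5 s in test solution, air-dried, then placed in a 6.0 cm tube lined with filter paper. Larvae added within 10 s. Mortality (%) scored 3 days after treatment, two replicates.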

Myzus persicae [2] = assay: Insecticidal activity against adult Myzus persicae (green peach aphid) in compound treated cabbage leaves assessed as mortality at 25 degC and 85% RH for 24 hr; type: functional
Myzus persicae [3] = assay: Insecticidal activity against adult Myzus persicae (green peach aphid) in compound treated cabbage leaves assessed as mortality at 12.5 mg/L at 25 degC and 85% RH for 24 hr; type: functional
Method in brief: (§1)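 Aphids exposed to treated leaf at 200, 50 and 12.5 mg/L. Mortality corrected for untreated controls with Abbott's formula.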

Myzus persicae [4] = assay: Insecticidal activity against adult Myzus persicae (green peach aphid) in compound treated cabbage leaves assessed as mortality at 200 mg/L at 25 degC and 85% RH for 24 hr; type: functional; method in brief: as §1
Myzus persicae [5] = assay: Insecticidal activity against adult Myzus persicae (green peach aphid) in compound treated cabbage leaves assessed as mortality at 50 mg/L at 25 degC and 85% RH for 24 hr; type: functional; method in brief: as §1
Myzus persicae [6] = assay: Insecticidal activity against adult Myzus persicae (green peach aphid) in compound treated cabbage leaves assessed as mortality at 600 mg/L at 25 degC and 85% RH for 24 hr; type: functional

SMILES	Activity (Myzus persicae [1])	mortality at 600 µg/mL (Plutella xylostella) [%]	LC50 (Myzus persicae [2]) [µg/mL]	mortality at 12.5 µg/mL (Myzus persicae [3]) [%]	mortality at 200 µg/mL (Myzus persicae [4]) [%]	mortality at 50 µg/mL (Myzus persicae [5]) [%]	mortality at 600 µg/mL (Myzus persicae [6]) [%]
Cc1ccsc1C=NNC(=O)c1cc(Cl)ccc1C(=O)NC1CCCCC1	Active	11.1	58.9 (≈ 146 µM)	22.4	45.2	41.7	90.6
CCCCNC(=O)c1ccc(Cl)cc1C(=O)NN=Cc1ccco1	Active	44.4	234 (≈ 673 µM)	0	20	11.7	100
Cc1ccc(C=NNC(=O)c2cc(Cl)ccc2C(=O)NC2CCCCC2)o1	Active	33.3	271 (≈ 700 µM)	0	16	7.3	93
Cc1ccc(C=NNC(=O)c2cc(Cl)ccc2C(=O)NC(C)C)o1	Active	44.4	122 (≈ 350 µM)	13.8	50	16.9	96.4
CCCCNC(=O)c1ccc(Cl)cc1C(=O)NN=Cc1ccc(F)cc1	Active	33.3	310 (≈ 825 µM)	19	20	18.6	97.7
O=C(NN=Cc1cccs1)c1cc(Cl)ccc1C(=O)NC1CCCCC1	Active	33.3	113 (≈ 290 µM)	19.6	37.8	13.5	98.8
CCCCNC(=O)c1ccc(Cl)cc1C(=O)NN=Cc1ccc(C(F)(F)F)cc1	Active	33.3	130 (≈ 305 µM)	12.5	49.3	22.9	96.6
CC(C)NC(=O)c1ccc(Cl)cc1C(=O)NN=Cc1ccc(F)cc1	Active	100	68.1 (≈ 188 µM)	21.9	57.8	52.8	91.3
CC(C)NC(=O)c1ccc(Cl)cc1C(=O)NN=Cc1ccc(O)cc1	Active	55.6	129 (≈ 357 µM)	5.4	55.6	16.9	100
CC(C)NC(=O)c1ccc(Cl)cc1C(=O)NN=Cc1ccccc1Cl	Active	33.3	171 (≈ 451 µM)	16.3	28.2	12.5	92.9
O=C(NN=Cc1ccccc1F)c1cc(Cl)ccc1C(=O)NC1CCCCC1	Active	33.3	276 (≈ 687 µM)	5.9	23.8	8.3	90.2
Cc1ccc(C=NNC(=O)c2cc(Cl)ccc2C(=O)NC(C)C)s1	Active	55.6	76.2 (≈ 209 µM)	29.3	52.3	32.7	100
O=C(NN=Cc1ccc(O)cc1)c1cc(Cl)ccc1C(=O)NC1CCCCC1	Active	55.6	244 (≈ 611 µM)	25.7	24.6	19.4	92.6
Cc1cc(C(F)(C(F)(F)F)C(F)(F)F)ccc1NC(=O)c1cccc(I)c1C(=O)NC(C)(C)CS(C)(=O)=O [FLUBENDIAMIDE]	–	–	184 (≈ 270 µM)	–	–	–	–
Cc1ccsc1C=NNC(=O)c1cc(Cl)ccc1C(=O)NC(C)C	Active	44.4	124 (≈ 342 µM)	16.3	56.1	25.5	90.6
CC(C)NC(=O)c1ccc(Cl)cc1C(=O)NN=Cc1cccs1	Active	0	70.5 (≈ 202 µM)	24	45.5	30.3	98.7
CCCCNC(=O)c1ccc(Cl)cc1C(=O)NN=Cc1ccccc1F	Active	22.2	122 (≈ 324 µM)	9.7	39.6	34	94.6
CC(C)NC(=O)c1ccc(Cl)cc1C(=O)NN=Cc1ccco1	Active	44.4	161 (≈ 484 µM)	18.6	29.3	25.4	100
CCCCNC(=O)c1ccc(Cl)cc1C(=O)NN=Cc1cccs1	Active	44.4	124 (≈ 341 µM)	9.4	35.7	23.3	98.6
O=C(NN=Cc1ccccc1Cl)c1cc(Cl)ccc1C(=O)NC1CCCCC1	Active	66.7	148 (≈ 355 µM)	26.2	41.3	28	100
Cc1nn(-c2ccccc2)c(Cl)c1C=NNC(=O)c1cc(Cl)ccc1C(=O)NC1CCCCC1	Active	66.7	266 (≈ 534 µM)	16.7	9.5	9.1	91.9
O=C(NN=Cc1ccco1)c1cc(Cl)ccc1C(=O)NC1CCCCC1	Active	33.3	221 (≈ 592 µM)	8.2	15.7	20	100
